Data as given in publication PMC6071920 (MedChemComm, 2016).
“And” between values parts separate entries of the source, which are not always exact repeats. Equal entries are not always repeated. Where two headings read alike, the source gives them in different places.

Tests used:
[1] = biological target: TSPO; conditions: read-out: Ki for the TSPO; cited from earlier work
[2] = tested on: TSPO A147T; assay type: binding, human; conditions: fold discrimination (loss of affinity at TSPO A147T versus TSPO WT)
[3] = tested on: TSPO WT over-expressing 293T cells; assay: Proliferation; assay type: cell-based, human; conditions: 48 h, BrdU ELISA
Summary of the method: (§1)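 Clonally selected 293T cells, lentivirally transduced with human TSPO WT or A147T, puromycin-selected, grown in DMEM with 10% FBS, 100 U ml−1 penicillin/streptomycin and 2 mM glutamine. BrdU labelled at 37 °C for 4 h, then detected by BrdU ELISA. Stopped with 1 M sulfuric acid and read at 450 nm. Normalised to vehicle controls; one-way ANOVA with Dunnett's test.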

[4] = tested on: TSPO A147T over-expressing 293T cells; assay: Proliferation; assay type: cell-based, human; conditions: 48 h, BrdU ELISA
Summary of the method: as §1

[5] = biological target: TSPO WT (Homo sapiens, UniProt P30536, T147A); assay type: binding; conditions: 3b versus 3a; 4b versus 4a
[6] = biological target: TSPO A147T (Homo sapiens, UniProt P30536); assay type: binding
[7] = tested on: TSPO; conditions: cited from earlier work; for Fold reduction of affinity in LABs compared to HABs: brain tissue or lymphocytes
[8] = cited from earlier work
[9] = biological target: rat TSPO; conditions: read-out: Affinity commonly reported at the rat TSPO; cited from earlier work

Chain of TSPO A147T (Homo sapiens, UniProt P30536) (P30536 whole entry, stated change not applied): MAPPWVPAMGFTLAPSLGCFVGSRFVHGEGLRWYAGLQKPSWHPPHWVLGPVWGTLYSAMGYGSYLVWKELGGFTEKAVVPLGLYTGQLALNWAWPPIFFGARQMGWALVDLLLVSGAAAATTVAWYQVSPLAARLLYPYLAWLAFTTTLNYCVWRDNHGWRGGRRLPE
Chain of TSPO WT (P30536 whole entry T147A): as the sequence (P30536 whole entry, stated change not applied) above, with T147A counted along it

For NC(=O)c1nc(-c2ccccc2)c2ccccc2n1 [4-phenyl quinazoline-2-carboxamide], which Ki [1] is on record?
The Ki was 0.5 nM.

For CCN(CC)C(=O)Cn1c2ccccc2c2ccccc21 [Compound 3a, 2-(9H-Carbazol-9-yl)-N,N-diethylacetamide], which “TSPO A147T Ki/TSPO WT Ki” value [2] is on record?
The value was 6.

Which “Effect on proliferation at 100 μM, TSPO WT cells” value [3] does the source give for CCN(Cc1ccccc1)C(=O)Cn1c2ccccc2c2ccccc21 [Compound 3b, N-Benzyl-2-(9H-carbazol-9-yl)-N-ethylacetamide] here?
The value was “did not significantly affect proliferation”.

What about the “Effect on proliferation at 100 μM, TSPO A147T cells” value [4] of the same molecule?
Its value is “did not significantly affect proliferation”.

And the “Fold lower affinity at TSPO WT than the N,N-diethylamide analogue” value [5]?
Its value is 3 ×.

What about the “Fold reduction in TSPO A147T affinity compared to 3a” value ([6]; 3b versus 3a) of the same molecule?
The value was 2.6 ×.

With CCN(CC)C(=O)Cn1c2ccccc2c2cc(Br)ccc21 [Compound 4a, 2-(3-Bromo-9H-carbazole-9-yl)-N,N-diethylacetamide] as the molecule, how does the “TSPO A147T Ki/TSPO WT Ki” value [2] read?
Its value is 5.

Which “TSPO A147T Ki/TSPO WT Ki” value [2] does the source give for CCN(CC)C(=O)Cn1c2ccccc2c2cc(-c3ccccc3)ccc21 [Compound 5a, N,N-Diethyl-2-(3-phenyl-9H-carbazole-9-yl)acetamide] here?
Its value is 5- to 6.

Which “Fold improved (higher) affinity at TSPO A147T than the comparator analogue” value ([6]; 4b versus 4a, 5c versus 3a) does the source give for CCN(CC)C(=O)Cn1c2ccccc2c2cc(-c3ccc(OC)cc3)ccc21 [Compound 5c, N,N-Diethyl-2-(3-(4-methoxyphenyl)-9H-carbazole-9-yl)acetamide] here?
Its value is 2 ×.

What does the source list for CCN(CC)C(=O)Cc1c(-c2ccc(OC)cc2)nn2c(C)cc(C)nc12 [DPA-713]?
Effect on proliferation at 100 μM, TSPO WT cells [3]: did not significantly affect proliferation; Effect on proliferation at 100 μM, TSPO A147T cells [4]: did not significantly affect proliferation

For COc1ccccc1CN(C(C)=O)c1cnccc1Oc1ccccc1 [PBR-28], which “Fold reduction of affinity in LABs compared to HABs” value [7] is on record?
The value was 55 fold.

Which results are given for CCC(C)N(C)C(=O)c1cc2ccccc2c(-c2ccccc2Cl)n1 (centres unmarked) [PK 11195]?
In vivo bioavailability [8]: poor in vivo bioavailability; Ki [9]: 0.7 to 18 nM

Which results are given for CCN(Cc1ccccc1)C(=O)Cn1c(=O)n(C)c2cnc(-c3ccccc3)nc21 [XBD-173]?
Fold reduction of affinity in LABs compared to HABs [7]: 13 fold; Ki ([7]; read-out: Affinity at LABs, LAB brain tissue): 30.3 nM; TSPO A147T Ki/TSPO WT Ki [2]: 5 and 5- to 6
